Assay results of several laboratories.
Each line is one published result; the experiments were not run side by side.
CDK17: Cyclin-dependent kinase 17 (CDK17, Homo sapiens, UniProt Q00537)
CDK17 with cyclin Y: Cyclin-dependent kinase 17, with cyclin Y (CDK17, Homo sapiens, UniProt Q00537)

| SMILES | target | read-out | action | technique | tested at | quantity | result |
| --- | --- | --- | --- | --- | --- | --- | --- |
| CCCCC(=O)Nc1ccc(-c2ccc3ncn(CCC)c(=O)c3c2)cn1 | CDK17 | binding | – | competition with immobilised ligand | 0.5 µM | remaining binding | 100% |
| CC#CC(=O)N1CCC[C@H]1c1nc(-c2ccc(C(=O)Nc3ccccn3)cc2)c2c(N)nccn12 | CDK17 | enzyme activity | inhibitor | – | 1 µM | inhibition | 0% |
| Cc1ccc(NC(=O)c2ccnc(C(F)(F)F)c2)cc1-c1cc(OCCO)nc(N2CCOCC2)c1 | CDK17 | binding | – | competition with immobilised ligand | 1 µM | remaining binding | 98% |
| Cc1cc(O)c(-c2ccc([C@@H](C)CN(C)C)cc2)c2c1[nH]c(=O)c1sccc12 | CDK17 | enzyme activity | inhibitor | – | 0.1 µM | inhibition | 2.42% |
| COc1ccc2oc(-c3ccc4nc(N)oc4c3)c/c(=N\c3ccccc3NC(=O)CCN)c2c1 | CDK17 with cyclin Y | binding | – | – | 1 µM | remaining binding | 100% |
| CC(C)S(=O)(=O)c1ccc2nccc(Nc3ccc4sc(C5CCCC5)nc4c3)c2c1 | CDK17 with cyclin Y | enzyme activity | inhibitor | – | 1 µM | activity vs control | 111% |
| C[C@H]1CC[C@H](n2c3cnccc3c3cnc(Nc4ccc5c(n4)CCN(C(=O)CO)C5)nc32)CC1 | CDK17 | binding | – | competition with immobilised ligand | 1 µM | remaining binding | 24% |
| CO[C@@H]1[C@H](N(C)C(=O)c2ccccc2)C[C@H]2O[C@]1(C)n1c3ccccc3c3c4c(c5c6ccccc6n2c5c31)C(=O)NC4 | CDK17 | enzyme activity | inhibitor | – | 1 µM | inhibition | 0% |
